Screens: PubChem, several laboratories
Apaf1 inhib: inhibitors of human Apaf-1 apoptosome, primary screen, biochemical, DEVD-Rh110 fluorescence, uHTS. inhibition, % at 20 µM. reconstituted apoptosome caspase-3 activity. Apoptotic protease-activating factor 1 (Homo sapiens), O14727. 330,000 compounds, 0.71% hits; active means inhibition of at least 40% at 20 µM;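 further: plate controls were DMSO wells for no effect and DEVD-CHO caspase inhibitor wells for full effect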
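Material: reconstituted apoptosome with Apaf-1, cytochrome c, caspase-9, procaspase-3, dATP / Buffer or medium: pH 7.5 Hepes buffer with CHAPS, BSA, DTT / Also added: cytochrome c with DEVD-Rh110 / Schedule: compound with Apaf-1, dATP, procaspase-3 30 min, then 50 min reaction, room temperature / Technique: rhodamine 110 fluorescence at Ex 480/Em 540 nm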
RAD52 inh: RAD52 DNA annealing inhibitors, primary screen, biochemical, FRET, single point, set 2. 360,000 compounds, 0.46% hits. inhibition, % at 18.7 µM. AID 651710, 2012. recombinant RAD52 DNA annealing, FRET fluorescence;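 active means every replicate showing at least 50% inhibition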
RAD54 inh: inhibitors of human RAD54 branch migration, primary screen, biochemical, fluorescence, single point; AID 602329, 2012; DNA repair and recombination protein RAD54-like (Homo sapiens), Q92698; 360,000 compounds, 0.14% hits; RAD54 Holliday junction branch migration, FAM/BHQ fluorescence; inhibition, % at 10.4 µM;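 active means mean normalized replicate activity at least 40 and at least half of replicates scoring 40 or more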;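 further: 0% = median of neutral control wells and 100% = median of positive control wells; inhibitors cause a drop in the FAM fluorescence signal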
Neddyl block: inhibitors of cullin neddylation, primary screen, biochemical, TR-FRET, uHTS, NAE and Ubc12 | AID 651699, 2012 | calls only at 25 µM | 360,000 compounds, 0.58% hits | NEDD8-conjugating enzyme Ubc12 (Homo sapiens) + NEDD8-activating enzyme E1 regulatory …; in the data active means inhibition above about 36%
Target sequence (P61081 whole entry, looked up): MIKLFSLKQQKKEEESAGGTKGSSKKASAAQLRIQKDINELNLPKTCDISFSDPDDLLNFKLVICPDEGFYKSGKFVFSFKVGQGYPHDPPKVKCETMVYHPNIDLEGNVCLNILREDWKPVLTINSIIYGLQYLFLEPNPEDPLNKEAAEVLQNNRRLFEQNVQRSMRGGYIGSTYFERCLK
Target sequence (Q13564 whole entry, looked up): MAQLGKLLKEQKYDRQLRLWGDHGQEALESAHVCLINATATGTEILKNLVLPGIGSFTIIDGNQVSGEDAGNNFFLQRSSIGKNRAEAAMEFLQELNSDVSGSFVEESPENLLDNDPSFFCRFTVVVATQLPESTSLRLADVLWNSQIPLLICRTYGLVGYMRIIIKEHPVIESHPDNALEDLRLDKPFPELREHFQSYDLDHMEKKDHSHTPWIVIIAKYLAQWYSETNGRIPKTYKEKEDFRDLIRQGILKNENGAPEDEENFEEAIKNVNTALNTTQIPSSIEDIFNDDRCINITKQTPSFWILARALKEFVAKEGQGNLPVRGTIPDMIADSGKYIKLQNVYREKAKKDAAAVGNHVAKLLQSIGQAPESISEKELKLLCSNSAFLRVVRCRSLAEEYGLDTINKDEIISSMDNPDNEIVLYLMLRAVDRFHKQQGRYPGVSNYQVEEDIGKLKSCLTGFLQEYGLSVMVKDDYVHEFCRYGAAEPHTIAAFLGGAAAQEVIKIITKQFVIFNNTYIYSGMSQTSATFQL
FID counter: compounds displacing fluorescent DNA intercalator, primary screen, artefact control for HCV NS3 helicase inhibitor project, biochemical, FID fluorescence. 290,000 compounds, 0.17% hits. DNA fluorescent intercalator displacement. AID 1845, 2009. inhibition, % at 7.9 µM; in the data active means inhibition above about 37%;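 further: 0% = vehicle and 100% = reference compound; higher means more ethidium bromide displaced from hairpin DNA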
UBC13 polyUb: UBC13 polyubiquitin chain formation inhibitors, primary screen, biochemical, TR-FRET, uHTS; 330,000 compounds, 0.47% hits; Ubiquitin-conjugating enzyme E2 N (Homo sapiens), P61088; AID 485273, 2010; inhibition, % at 20 µM; in the data active means inhibition above about 45%, passing the limit was not always enough
Casp3 counter: CASP3 inhibitor validation, counterassay for project on UBE2N polyubiquitination blockers, biochemical, one dose. shares compounds with UBC13 polyUb. Recombinant caspase-3, Caspase-Glo 3/7 luminescence, 60 min. inhibition, % at 20 µM. 1,400 compounds, 4% hits;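 active means mean inhibition across replicates above about 26%, limit read from the data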;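 further: plate controls were DMSO with caspase-3 for no effect and DMSO wells lacking enzyme for full effect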
UBC13 conf: UBC13 polyubiquitination inhibitors, single-point retest, confirmation, biochemical, TR-FRET, single concentration; shares compounds with UBC13 polyUb; inhibition, % at 10 µM; 1,400 compounds, 68% hits; in the data active means inhibition above about 45%
Numbers without * were called inactive. In the library only some 1.6% were active in any assay of this set; here they are far more common.

O=C(C[C@H]1C[C@@H]2c3cc(NC(=O)Nc4ccccc4F)ccc3O[C@@H]2[C@@H](CO)O1)NCc1ccncc1 was read as RAD52 inh 10.6 and RAD54 inh -8.3.
O=C(NCCCN1CCCC1)c1ccc(Cn2c(=S)[nH]c3ccc(Br)cc3c2=O)cc1 was read as Apaf1 inhib 16.2, RAD52 inh 47.0, FID counter 14.6, UBC13 polyUb 47.8*, Casp3 counter 11.6 and UBC13 conf inconclusive.
`CC[C@@H](C)[C@H](CN[C@H](CNC)C(C)C)NC[C@@H](C)c1ccc(CC(C)C)cc1` gave Apaf1 inhib 8.7, RAD52 inh 27.4, RAD54 inh 27.3, Neddyl block inactive, FID counter 29.3, UBC13 polyUb 89.4*, Casp3 counter -2.1 and UBC13 conf 71.5*.
For Cc1ccc(C(C(=O)NCC2CCCO2)N(C(=O)c2snc(C(N)=O)c2N)c2ccc3c(c2)OCCO3)cc1 (stereo not given) the results were Apaf1 inhib 25.8, RAD52 inh -10.8, RAD54 inh -3.1, Neddyl block inactive, FID counter -43.2, UBC13 polyUb 56.0*, Casp3 counter 0.6 and UBC13 conf 79.2*.
`CCN(Cc1ccccc1)S(=O)(=O)c1ccc(C(=O)N(CCCN(C)C)c2nc3cc4c(cc3s2)OCO4)cc1` gave Apaf1 inhib 23.2, RAD52 inh 0.5, RAD54 inh 13.8, Neddyl block inactive, FID counter 35.2, UBC13 polyUb 64.3*, Casp3 counter -3.4 and UBC13 conf 104.4*.
Screening Cc1ccc(C(=O)NNC(=O)c2nn(-c3ccc(F)cc3)ccc2=O)cc1 returned Apaf1 inhib -7.8, RAD52 inh -3.7, RAD54 inh 6.9, Neddyl block inactive, FID counter -2.7, UBC13 polyUb 77.4*, Casp3 counter -6.1 and UBC13 conf 96.3*.
`COc1ccc(-c2sc3ccc(OC)cc3c2C#Cc2cncn2C)cc1` gave Apaf1 inhib 16.4, RAD52 inh -26.3, RAD54 inh 3.3, UBC13 polyUb 48.3*, Casp3 counter -1.8 and UBC13 conf 40.3.
C[C@@H]1CN([C@H](C)CO)C(=O)Cc2cc(NC(=O)C3CC3)ccc2O[C@H]1CN(C)S(C)(=O)=O was read as RAD52 inh 3.8 and RAD54 inh -9.2.
Cn1c(SCC(=O)c2ccccc2)ncc(C(=O)Nc2ccccc2)c1=O was read as Apaf1 inhib 5.5, RAD52 inh -2.1, RAD54 inh 3.9, Neddyl block inactive, UBC13 polyUb 57.1*, Casp3 counter 94.8* and UBC13 conf 53.0*.
Screening CCCN1C[C@@H](C)[C@@H](OC)CN(C)C(=O)c2ccc(NC(=O)Nc3cccc(OC)c3)cc2OC[C@@H]1C returned RAD52 inh 67.5* and RAD54 inh -8.2.
O=C(c1ccccc1)N(CC1CCC1)C[C@@H]1N[C@H](CO)[C@@H]1c1ccccc1 was read as RAD52 inh -15.0 and RAD54 inh -4.4.
For COc1ccc(Cl)cc1/C=N/NC(=O)c1c(-c2ccccc2)noc1C the results were Apaf1 inhib 10.0, RAD52 inh -5.9, RAD54 inh 6.7, Neddyl block inactive, FID counter -30.6, UBC13 polyUb 55.8*, Casp3 counter 2.4 and UBC13 conf 42.7.
C[C@@H]1CN([C@@H](C)CO)C(=O)c2cc(NC(=O)C3CC3)ccc2O[C@@H]1CN(C)C(=O)Nc1cccc2ccccc12 was read as RAD52 inh 10.4 and RAD54 inh -8.9.
`COc1cccc(NC(=O)N[C@@H]2CC[C@H](CC(=O)N3CCOCC3)O[C@H]2CO)c1` gave RAD52 inh -12.8 and RAD54 inh 0.2.
Screening COc1ccc2c3c(n(C)c2c1)[C@@H](CO)N(CC1CCOCC1)CC31CN(CC2CCOCC2)C1 returned RAD52 inh -6.4.
`CO[C@@H]1CN(C)C(=O)c2ccc(NC(=O)Nc3cc(Cl)cc(Cl)c3)cc2OC[C@H](C)NC[C@@H]1C` gave RAD52 inh 57.9* and RAD54 inh 8.1.
O=C(Nc1cccnc1)c1sc(Nc2ccccc2)nc1-c1ccccc1 was read as Apaf1 inhib 9.4, RAD52 inh -13.4, FID counter -11.8, UBC13 polyUb 47.8*, Casp3 counter -2.0 and UBC13 conf 11.4.
Screening CS(=O)(=O)Nc1ccc(-c2cncc3nccn23)cc1 returned RAD52 inh -15.4, RAD54 inh 8.2 and Neddyl block active.
For O=C(C[C@@H]1C[C@@H]2c3cc(NC(=O)Nc4ccc(F)cc4)ccc3O[C@@H]2[C@@H](CO)O1)NCC1CC1 the results were RAD54 inh 7.6.
O=C(NNC(=O)c1nn(-c2ccc(F)cc2)ccc1=O)c1ccc(C(F)(F)F)cc1 was read as Apaf1 inhib -10.1, RAD52 inh -9.6, Neddyl block inactive, FID counter -6.2, UBC13 polyUb 70.0*, Casp3 counter 0.2 and UBC13 conf 86.4*.
Screening O=C(N[C@H]1CC[C@@H](CCNS(=O)(=O)Cc2ccccc2)O[C@H]1CO)c1cnccn1 returned RAD52 inh 0.4 and RAD54 inh 4.9.
O=C(CSc1nc2ccsc2c(=O)n1Cc1ccccc1)NCC1CCCO1 (stereo not given) was read as Apaf1 inhib 2.8, RAD52 inh -13.0, Neddyl block inactive, FID counter -19.8, UBC13 polyUb 55.3*, Casp3 counter -1.5 and UBC13 conf 58.2*.
